Experimental data reported in ChEMBL document CHEMBL1811876 (J Med Chem, 2011).
Calls of active or inactive are those of the source.

Legend:
[1] = Toxicity against athymic nude mouse xenografted with human HT-29 cells assessed as mortality at 20 mg/kg, iv qd measured on day 12; format: organism-based; set-up: dose 20 mg/kg, route intravenous; settings: in vivo, read-out: Activity
Summary of the method: (§1)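 Male athymic nude mice carrying human HT-29 colorectal adenocarcinoma xenografts, with a vehicle-treated control group. Dosing was 20 mg/kg given either i.v. once daily (qd) to the end of the study or i.v./i.p. twice daily (bid) to the end. Read-outs were median time to endpoint (TTE), maximum group body weight loss and treatment-related deaths. Significance threshold was P < 0.05.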

HT-29 [2] = assay: Anticancer activity against human HT-29 cells xenografted in athymic nude mouse assessed as median time to end point at 20 mg/kg, iv bid for 29 days; format: functional
Summary of the method: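 Male athymic nude mice bearing HT-29 human colorectal adenocarcinoma xenografts. Drug dosed i.v./i.p. at 20 mg/kg twice daily (bid) to end of study. A vehicle-treated group served as control. The read-out was median time to endpoint (TTE) per group, with maximum group body weight loss and treatment-related deaths tracked. Significance was judged at P < 0.05.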

DU-145 = assay: Anticancer activity against human DU145 cells after 72 hrs by sulforhodamine B assay; format: functional; settings: DU-145, 72 h
HT-29 [3] = assay: Anticancer activity against human HT-29 cells xenografted in athymic nude mouse assessed as median time to end point at 20 mg/kg, ip bid for 29 days; format: functional; settings: route intraperitoneal; summary of the method: as §1
HUVEC = assay: Toxicity against HUVEC; format: cell-based; settings: human
[4] = Toxicity against athymic nude mouse xenografted with human HT-29 cells assessed as mortality at 20 mg/kg, iv bid measured on day 19; format: organism-based; set-up: dose 20 mg/kg, route intravenous; settings: in vivo, read-out: Activity; summary of the method: as §1
KB = assay: Anticancer activity against human KB cells after 72 hrs by sulforhodamine B assay; format: functional
[5] = Upregulation of CDC6 expression in human CL1-5 cells at 0.01 ug/mL by RT-PCR analysis after 24 to 48 hrs; format: functional, cell-based
HT-29 [6] = assay: Anticancer activity against human HT-29 cells xenografted in athymic nude mouse assessed as median time to end point at 20 mg/kg, iv qd for 29 days; format: functional; summary of the method: as §1
A549 = assay: Anticancer activity against human A549 cells after 72 hrs by sulforhodamine B assay; format: functional; settings: A549, 72 h
[7] = Upregulation of Cdt1 expression in human CL1-5 cells at 0.01 ug/mL by RT-PCR analysis after 24 to 48 hrs; format: functional, cell-based
HCT-8 = assay: Anticancer activity against human HCT8 cells after 72 hrs by sulforhodamine B assay; format: functional; settings: HCT-8, 72 h
[8] = (§2) Upregulation of Cdt1 expression in human CL1-5 cells at 0.01 ug/mL by RT-PCR analysis after 24 to 48 hrs by Western blot; format: functional, cell-based
Summary of the method: (§3)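 CL1-5 cells were exposed to the test agent for 24 and 48 h. Cdt1 and CDC6 protein levels were then assessed by Western blot.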

[9] = as §2; format: functional, cell-based; summary of the method: as §3; remark: listed apart in the source

## COc1ccc2c3c(c4cc(OC)c(OC)cc4c2c1)C[C@H]1COCCN1C3
[1]
  mortality: 1.1%
HT-29 [2]
  Time: 20.9 days
DU-145
  GI50: 67 nM
HT-29 [3]
  Time: 20.9 days
HUVEC
  GI50: 320 nM
[4]
  mortality: 7.2%
KB
  GI50: 37 nM
[5]
  Activity: inactive
HT-29 [6]
  Time: 21.3 days
A549
  GI50: 23 nM
[7]
  Activity: inactive
HCT-8
  GI50: 9 nM
[8]
  Activity: inactive
[9]
  Activity: inactive
